Tests used:
[1] = Percentage inhibition of H/XO (chemiluminescence) was determined at 10 uM concentration
Outline: (§1)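 Cell-free superoxide made by the hypoxanthine/xanthine oxidase system, with chemiluminescence recorded.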

Mus musculus [2] = species on record: Mus musculus; test: PGE-2 levels were assayed in LPS stimulated RAW 264.7 macrophages for 20h in either presence or absence of compound; format: functional
Outline: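 Murine RAW 264.7 cells grown in DMEM with 2 mM glutamine, antibiotics and 10% FBS. Cells at 2 × 10⁶/mL exposed to E. coli LPS 1 µg/mL, 37 °C, 20 h, with compound or vehicle. PGE₂ in supernatants by radioimmunoassay. […] Cytotoxicity checked by MTT reduction.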

Mus musculus [3] = species on record: Mus musculus; test: PGE-2 level was assayed in RAW 264.7 macrophages after a 20h stimulation with LPS followed by incubation with compound and arachidonic acid for 2 hr; format: functional
Outline: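 RAW 264.7 cells first stimulated with LPS for 20 h, then washed and incubated 2 h with compound plus arachidonic acid. PGE₂ measured to assess COX-2 activity in intact cells.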

Homo sapiens [4] = species on record: Homo sapiens; test: Percent inhibition of neutrophils (chemiluminescence) was determined at 10 uM concentration; format: functional
Outline: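 Purified human neutrophils at 2.5 × 10⁶ cells/mL with luminol 40 µM and TPA 1 µM; chemiluminescence recorded. Compounds tested at 10 µM; mean ± SEM.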

Mus musculus [5] = test: Antiinflammatory activity, assessed by the carrageenan paw edema test in mice; format: functional
Outline: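 Mice dosed orally with compound at 20 mg/kg (reference at 10 mg/kg) in Tween 80/saline 1/99 v/v, 1 h before subplantar 3% w/v carrageenan (0.05 mL) in right hind paw. Paw volumes by plethysmometer at 1, 3 and 5 h; edema values at 3 h. Mean ± SEM, n 6-12; ANOVA with Dunnett's t-test.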

Mus musculus [6] = test: PGE-2 levels were assayed in inflamed paw after 5 hr carrageenan paw edema test in mice; format: functional
Outline: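 Carrageenan-injected mice (oral compound 1 h prior, Tween 80/saline vehicle) killed by cervical dislocation 5 h after carrageenan. Right hind paws homogenized and PGE₂ measured in homogenates; stomachs handled the same way. Mean ± SEM, n 6-12; ANOVA with Dunnett's t-test.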

Mus musculus [7] = species on record: Mus musculus; test: Inhibitory activity against LPS stimulated RAW 264.7 macrophages; format: functional; details: RAW264.7
Outline: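 Murine RAW 264.7 cells grown in DMEM with 2 mM glutamine, antibiotics and 10% FBS. Cells at 2 × 10⁶/mL exposed to E. coli LPS 1 µg/mL, 37 °C, 20 h, with compound or vehicle. PGE₂ in supernatants by radioimmunoassay. Cytotoxicity checked by MTT reduction.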

Homo sapiens [8] = species on record: Homo sapiens; test: Percent inhibition of neutrophils (chemiluminescence) was determined at 10 uM concentration in TPA-induced luminol chemiluminescence assay
[9] = (§2) Inhibition of chemiluminescence generated by hypoxanthine/ xanthine oxidase was determined; parameters: concentration or dose not given beside the values; details: concentration not given here; outline: as §1
[10] = as §2; details: concentration not given here; outline: as §1

SMILES	inhibition [1]	PGE2 Level (Mus musculus [2])	PGE2 Level (Mus musculus [3])	inhibition at 10 µM (Homo sapiens [4])	Edema (Mus musculus [5])	PGE2 Level (Mus musculus [6])	IC50 (Mus musculus [7])	inhibition at 10 µM (Homo sapiens [8])	inhibition [9]	inhibition [10]
CCOC(=O)c1cc2ccccn2/c(=N/c2ccc(C)cc2)n1	49.1%	13.3 ng/mL	13.5 ng/mL	31.1%	92.4 µL	71 ng/mL	1700 nM	–	–	–
CCOC(=O)c1cc2ccccn2/c(=N/c2ccc(Cl)cc2)n1	–	8.2 ng/mL	10.6 ng/mL	–	102 µL	83.3 ng/mL	400 nM	38.8%	31.3%	–
CCOC(=O)c1cc2ccccn2c(=O)n1	–	16.9 ng/mL	10.6 ng/mL	–	121.9 µL	85.4 ng/mL	–	29.9%	26.6%	–
CCOC(=O)c1cc2ccccn2c(=S)n1	–	12.8 ng/mL	8.2 ng/mL	–	105.2 µL	89.7 ng/mL	1700 nM	51.8%	43.3%	–
CCOC(=O)c1cc2ccccn2/c(=N/c2ccc(Br)cc2)n1	–	14.8 ng/mL	9.5 ng/mL	–	80.8 µL	76.9 ng/mL	–	24.8%	32.2%	–
CCOC(=O)c1cc2ccccn2/c(=N/c2ccc(OC)cc2)n1	93.3%	12 ng/mL	9.6 ng/mL	–	91.6 µL	78.7 ng/mL	3500 nM	75.9%	–	–
[S-]c1nc2ccccc2c2cccc[n+]12	–	16.9 ng/mL	10.3 ng/mL	–	–	–	–	53.7%	–	51.6%
CCOC(=O)c1cc2ccccn2/c(=N/c2ccc(F)cc2)n1	–	11.8 ng/mL	8.9 ng/mL	–	103.9 µL	82.5 ng/mL	1500 nM	44.4%	49.6%	–
CS(=O)(=O)Nc1ccc([N+](=O)[O-])cc1OC1CCCCC1 [NS-398]	–	3.7 ng/mL	2.1 ng/mL	–	97.2 µL	53 ng/mL	2.1 nM	–	–	–
CCOC(=O)c1cc2ccccn2/c(=N/c2ccccc2)n1	57.1%	10.9 ng/mL	11 ng/mL	52.3%	82.2 µL	70.6 ng/mL	–	–	–	–

Source: ChEMBL document CHEMBL1134367, “Solid-phase synthesis and inhibitory effects of some pyrido[1,2-c]pyrimidine derivatives on leukocyte formations and experimental inflammation” (J Med Chem, 2001)
